# Test results taken from ChEMBL document CHEMBL1649552 (2009).
# Assays:
# Assay type in all cases: functional
# Pseudomonas aeruginosa [1] = assay: Antibacterial activity against Pseudomonas aeruginosa assessed as intermediate isolates by CLSI M100-S17 method
# Klebsiella pneumoniae [2] = assay: Antibacterial activity against Klebsiella pneumoniae by CLSI M100-S17 method
# [3] = test system: Stenotrophomonas maltophilia; assay: Antibacterial activity against Stenotrophomonas maltophilia by CLSI M100-S17 method
# Serratia marcescens [4] = assay: Antibacterial activity against Serratia marcescens by CLSI M100-S17 method
# Serratia marcescens [5] = assay: Antibacterial activity against Serratia marcescens assessed as susceptible isolates by CLSI M100-S17 method
# Klebsiella oxytoca [6] = assay: Antibacterial activity against Klebsiella oxytoca assessed as susceptible isolates by CLSI M100-S17 method
# Pseudomonas aeruginosa [7] = assay: Antibacterial activity against Pseudomonas aeruginosa by CLSI M100-S17 method
# Enterobacter cloacae [8] = assay: Antibacterial activity against Enterobacter cloacae assessed as susceptible isolates by CLSI M100-S17 method
# Proteus mirabilis [9] = assay: Antibacterial activity against Proteus mirabilis by CLSI M100-S17 method
# Klebsiella pneumoniae [10] = assay: Antibacterial activity against Klebsiella pneumoniae assessed as intermediate isolates by CLSI M100-S17 method
# Enterobacter cloacae [11] = assay: Antibacterial activity against Enterobacter cloacae assessed as intermediate isolates by CLSI M100-S17 method
# Proteus mirabilis [12] = assay: Antibacterial activity against Proteus mirabilis assessed as susceptible isolates by CLSI M100-S17 method
# Escherichia coli [13] = assay: Antibacterial activity against Escherichia coli assessed as intermediate isolates by CLSI M100-S17 method
# Escherichia coli [14] = assay: Antibacterial activity against Escherichia coli by CLSI M100-S17 method
# Acinetobacter baumannii [15] = assay: Antibacterial activity against Acinetobacter baumannii assessed as susceptible isolates by CLSI M100-S17 method
# Acinetobacter baumannii [16] = assay: Antibacterial activity against Acinetobacter baumannii assessed as resistant isolates by CLSI M100-S17 method
# Acinetobacter baumannii [17] = assay: Antibacterial activity against Acinetobacter baumannii by CLSI M100-S17 method
# Klebsiella oxytoca [18] = assay: Antibacterial activity against Klebsiella oxytoca by CLSI M100-S17 method
# Pseudomonas aeruginosa [19] = assay: Antibacterial activity against Pseudomonas aeruginosa assessed as susceptible isolates by CLSI M100-S17 method
# Moraxella catarrhalis = assay: Antibacterial activity against Moraxella catarrhalis by CLSI M100-S17 method
# Escherichia coli [20] = assay: Antibacterial activity against Escherichia coli assessed as susceptible isolates by CLSI M100-S17 method
# Proteus mirabilis [21] = assay: Antibacterial activity against Proteus mirabilis assessed as intermediate isolates by CLSI M100-S17 method
# Pseudomonas aeruginosa [22] = assay: Antibacterial activity against Pseudomonas aeruginosa assessed as resistant isolates by CLSI M100-S17 method
# Acinetobacter baumannii [23] = assay: Antibacterial activity against Acinetobacter baumannii assessed as intermediate isolates by CLSI M100-S17 method
# Serratia marcescens [24] = assay: Antibacterial activity against Serratia marcescens assessed as intermediate isolates by CLSI M100-S17 method
# Enterobacter cloacae [25] = assay: Antibacterial activity against Enterobacter cloacae by CLSI M100-S17 method
# Klebsiella pneumoniae [26] = assay: Antibacterial activity against Klebsiella pneumoniae assessed as susceptible isolates by CLSI M100-S17 method
# Klebsiella oxytoca [27] = assay: Antibacterial activity against Klebsiella oxytoca assessed as intermediate isolates by CLSI M100-S17 method
# Streptococcus pyogenes [28] = assay: Antibacterial activity against Streptococcus pyogenes by CLSI M100-S17 method
# Staphylococcus aureus [29] = assay: Antibacterial activity against methicillin-susceptible Staphylococcus aureus by CLSI M100-S17 method
# [30] = test system: Staphylococcus epidermidis; assay: Antibacterial activity against methicillin-susceptible Staphylococcus epidermidis assessed as susceptible isolates by CLSI M100-S17 method
# Enterococcus faecium [31] = assay: Antibacterial activity against Enterococcus faecium by CLSI M100-S17 method
# [32] = test system: Staphylococcus epidermidis; assay: Antibacterial activity against methicillin-resistant Staphylococcus epidermidis by CLSI M100-S17 method
# Enterococcus faecalis [33] = assay: Antibacterial activity against Enterococcus faecalis assessed as intermediate isolates by CLSI M100-S17 method
# Streptococcus pneumoniae [34] = assay: Antibacterial activity against Streptococcus pneumoniae by CLSI M100-S17 method
# Enterococcus faecalis [35] = assay: Antibacterial activity against Enterococcus faecalis by CLSI M100-S17 method
# [36] = test system: Staphylococcus epidermidis; assay: Antibacterial activity against methicillin-susceptible Staphylococcus epidermidis by CLSI M100-S17 method
# Enterococcus faecium [37] = assay: Antibacterial activity against Enterococcus faecium assessed as resistant isolates by CLSI M100-S17 method
# Staphylococcus aureus [38] = assay: Antibacterial activity against methicillin-resistant Staphylococcus aureus by CLSI M100-S17 method
# Enterococcus faecalis [39] = assay: Antibacterial activity against Enterococcus faecalis assessed as resistant isolates by CLSI M100-S17 method
# Streptococcus pneumoniae [40] = assay: Antibacterial activity against Streptococcus pneumoniae assessed as susceptible isolates by CLSI M100-S17 method
# Method in brief: (§1)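 CLSI broth microdilution on clinical isolates, using frozen in-house-prepared panels of test and comparator agents. MICs were read after 20 to 24 h incubation at 35°C in ambient air. Susceptible/intermediate categories were assigned by CLSI M100-S17 guidelines.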
# Streptococcus agalactiae [41] = assay: Antibacterial activity against Streptococcus agalactiae by CLSI M100-S17 method
# Staphylococcus aureus [42] = assay: Antibacterial activity against methicillin-susceptible Staphylococcus aureus assessed as intermediate isolates by CLSI M100-S17 method
# Enterococcus faecium [43] = assay: Antibacterial activity against Enterococcus faecium assessed as intermediate isolates by CLSI M100-S17 method
# Staphylococcus aureus [44] = assay: Antibacterial activity against methicillin-susceptible Staphylococcus aureus assessed as susceptible isolates by CLSI M100-S17 method
# Streptococcus agalactiae [45] = assay: Antibacterial activity against Streptococcus agalactiae assessed as susceptible isolates by CLSI M100-S17 method; method in brief: as §1
# Enterococcus faecium [46] = assay: Antibacterial activity against Enterococcus faecium assessed as susceptible isolates by CLSI M100-S17 method
# Streptococcus pyogenes [47] = assay: Antibacterial activity against Streptococcus pyogenes assessed as susceptible isolates by CLSI M100-S17 method; method in brief: as §1
# [48] = test system: Staphylococcus epidermidis; assay: Antibacterial activity against methicillin-susceptible Staphylococcus epidermidis assessed as intermediate isolates by CLSI M100-S17 method
# Enterococcus faecalis [49] = assay: Antibacterial activity against Enterococcus faecalis assessed as susceptible isolates by CLSI M100-S17 method
# [50] = test system: Staphylococcus epidermidis; assay: Antibacterial activity against methicillin-resistant Staphylococcus epidermidis assessed as resistant isolates by CLSI M100-S17 method
# Staphylococcus aureus [51] = assay: Antibacterial activity against methicillin-susceptible Staphylococcus aureus assessed as resistant isolates by CLSI M100-S17 method
# Streptococcus pyogenes [52] = assay: Antibacterial activity against Streptococcus pyogenes assessed as resistant isolates by CLSI M100-S17 method
# Method in brief: (§2)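 Clinical isolates were tested by CLSI broth microdilution in frozen, in-house-prepared 96-well panels of the test agent and comparator agents. MICs were read and classed as susceptible, intermediate or resistant using CLSI M100-S17 breakpoints. The value is the share of isolates in each category.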
# Staphylococcus aureus [53] = assay: Antibacterial activity against methicillin-resistant Staphylococcus aureus assessed as resistant isolates by CLSI M100-S17 method
# Streptococcus agalactiae [54] = assay: Antibacterial activity against Streptococcus agalactiae assessed as intermediate isolates by CLSI M100-S17 method; method in brief: as §1
# Streptococcus agalactiae [55] = assay: Antibacterial activity against Streptococcus agalactiae assessed as resistant isolates by CLSI M100-S17 method; method in brief: as §2
# [56] = test system: Staphylococcus epidermidis; assay: Antibacterial activity against methicillin-susceptible Staphylococcus epidermidis assessed as resistant isolates by CLSI M100-S17 method
# Streptococcus pyogenes [57] = assay: Antibacterial activity against Streptococcus pyogenes assessed as intermediate isolates by CLSI M100-S17 method; method in brief: as §1
# Staphylococcus aureus [58] = assay: Antibacterial activity against methicillin-resistant Staphylococcus aureus assessed as susceptible isolates by CLSI M100-S17 method
# [59] = test system: Staphylococcus epidermidis; assay: Antibacterial activity against methicillin-resistant Staphylococcus epidermidis assessed as susceptible isolates by CLSI M100-S17 method
# Staphylococcus aureus [60] = assay: Antibacterial activity against methicillin-resistant Staphylococcus aureus assessed as intermediate isolates by CLSI M100-S17 method
smiles,measurement,setting,value
C[C@@H](O)[C@H]1C(=O)N2C(C(=O)O)=C(S[C@@H]3CN[C@H](C(=O)N(C)C)C3)[C@H](C)[C@H]12 [MEROPENEM],Activity,Pseudomonas aeruginosa [1],4.1%
same,MIC50,Klebsiella pneumoniae [2],≤ 0.06 µg/mL
same,MIC90,Klebsiella pneumoniae [2],≤ 0.06 µg/mL
same,MIC50,[3],> 64 µg/mL
same,MIC90,[3],> 64 µg/mL
same,MIC50,Serratia marcescens [4],≤ 0.06 µg/mL
same,MIC90,Serratia marcescens [4],≤ 0.06 µg/mL
same,Activity,Serratia marcescens [5],100%
same,Activity,Klebsiella oxytoca [6],100%
same,MIC50,Pseudomonas aeruginosa [7],0.5 µg/mL
same,MIC90,Pseudomonas aeruginosa [7],8 µg/mL
same,Activity,Enterobacter cloacae [8],100%
same,MIC50,Proteus mirabilis [9],≤ 0.06 µg/mL
same,MIC90,Proteus mirabilis [9],≤ 0.06 µg/mL
same,Activity,Klebsiella pneumoniae [10],0%
same,Activity,Enterobacter cloacae [11],0%
same,Activity,Proteus mirabilis [12],100%
same,Activity,Escherichia coli [13],0%
same,MIC50,Escherichia coli [14],≤ 0.06 µg/mL
same,MIC90,Escherichia coli [14],≤ 0.06 µg/mL
same,Activity,Acinetobacter baumannii [15],92%
same,Activity,Acinetobacter baumannii [16],8%
same,MIC50,Acinetobacter baumannii [17],0.5 µg/mL
same,MIC90,Acinetobacter baumannii [17],4 µg/mL
same,MIC50,Klebsiella oxytoca [18],≤ 0.06 µg/mL
same,MIC90,Klebsiella oxytoca [18],≤ 0.06 µg/mL
same,Activity,Pseudomonas aeruginosa [19],87.8%
same,MIC,Moraxella catarrhalis,≤ 0.06 µg/mL
same,MIC50,Moraxella catarrhalis,≤ 0.06 µg/mL
same,MIC90,Moraxella catarrhalis,≤ 0.06 µg/mL
same,Activity,Escherichia coli [20],100%
same,Activity,Proteus mirabilis [21],0%
same,Activity,Pseudomonas aeruginosa [22],8.1%
same,Activity,Acinetobacter baumannii [23],0%
same,Activity,Serratia marcescens [24],0%
same,MIC50,Enterobacter cloacae [25],≤ 0.06 µg/mL
same,MIC90,Enterobacter cloacae [25],≤ 0.06 µg/mL
same,Activity,Klebsiella pneumoniae [26],100%
same,Activity,Klebsiella oxytoca [27],0%
CC(=O)NC[C@H]1CN(c2ccc(N3CCOCC3)c(F)c2)C(=O)O1 [LINEZOLID],MIC50,Streptococcus pyogenes [28],1 µg/mL
same,MIC90,Streptococcus pyogenes [28],1 µg/mL
same,MIC50,Staphylococcus aureus [29],2 µg/mL
same,MIC90,Staphylococcus aureus [29],2 µg/mL
same,Activity,[30],100%
same,MIC50,Enterococcus faecium [31],2 µg/mL
same,MIC90,Enterococcus faecium [31],2 µg/mL
same,MIC50,[32],1 µg/mL
same,MIC90,[32],1 µg/mL
same,Activity,Enterococcus faecalis [33],1.3%
same,MIC50,Streptococcus pneumoniae [34],0.5 µg/mL
same,MIC90,Streptococcus pneumoniae [34],1 µg/mL
same,MIC50,Enterococcus faecalis [35],2 µg/mL
same,MIC90,Enterococcus faecalis [35],2 µg/mL
same,MIC50,[36],0.5 µg/mL
same,MIC90,[36],1 µg/mL
same,Activity,Enterococcus faecium [37],0%
same,MIC50,Staphylococcus aureus [38],2 µg/mL
same,MIC90,Staphylococcus aureus [38],4 µg/mL
same,Activity,Enterococcus faecalis [39],0%
same,Activity,Streptococcus pneumoniae [40],100%
same,MIC50,Streptococcus agalactiae [41],1 µg/mL
same,MIC90,Streptococcus agalactiae [41],1 µg/mL
same,Activity,Staphylococcus aureus [42],0%
same,Activity,Enterococcus faecium [43],8.6%
same,Activity,Staphylococcus aureus [44],100%
same,Activity,Streptococcus agalactiae [45],100%
same,Activity,Enterococcus faecium [46],91.4%
same,Activity,Streptococcus pyogenes [47],100%
same,Activity,[48],0%
same,Activity,Enterococcus faecalis [49],98.7%
CCC[C@@H]1C[C@@H](C(=O)N[C@@H]([C@H]2O[C@H](SC)[C@H](O)[C@@H](O)[C@H]2O)[C@H](C)Cl)N(C)C1 [CLINDAMYCIN],Activity,[50],90%
same,Activity,Staphylococcus aureus [51],8.6%
same,Activity,Streptococcus pyogenes [52],2.7%
same,MIC50,Staphylococcus aureus [29],≤ 0.12 µg/mL
same,MIC90,Staphylococcus aureus [29],≤ 0.12 µg/mL
same,Activity,[30],61.1%
same,MIC50,Enterococcus faecium [31],> 8 µg/mL
same,MIC90,Enterococcus faecium [31],> 8 µg/mL
same,MIC50,[32],> 8 µg/mL
same,Activity,Staphylococcus aureus [53],61.8%
same,MIC50,Enterococcus faecalis [35],> 8 µg/mL
same,MIC90,Enterococcus faecalis [35],> 8 µg/mL
same,MIC50,[36],≤ 0.12 µg/mL
same,MIC90,[36],> 8 µg/mL
same,Activity,Streptococcus agalactiae [54],2.3%
same,Activity,Streptococcus agalactiae [55],12.5%
same,Activity,[56],38.9%
same,Activity,Streptococcus pyogenes [57],0%
same,MIC50,Staphylococcus aureus [38],> 8 µg/mL
same,MIC90,Staphylococcus aureus [38],> 8 µg/mL
same,Activity,Staphylococcus aureus [58],37.9%
same,Activity,[59],10%
same,MIC50,Streptococcus agalactiae [41],≤ 0.06 µg/mL
same,MIC90,Streptococcus agalactiae [41],> 8 µg/mL
same,Activity,Staphylococcus aureus [42],0.4%
same,Activity,Staphylococcus aureus [44],91%
same,Activity,Streptococcus agalactiae [45],85.2%
same,Activity,Staphylococcus aureus [60],0.3%
same,Activity,Streptococcus pyogenes [47],97.3%
same,Activity,[48],0%
